One series has as its system BxPC-3 tumor. In words: MicroPET imaging of the BxPC-3 xenograft model. Format: in vivo, mice. As to conditions: for SUVmax in BxPC-3 tumor: mean ± SD, n = 3 animals.
A further series deals with DX3puroβ6 cell line. In words: Radiotracer cell binding and internalization, DX3puroβ6 cells. Conditions: DX3puroβ6, 1 hour, acidic wash buffer pH 2.5, 4°C. Format: cell-based, human. An outline of the steps: (§1)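 3.75 × 10^6 cells were incubated with 0.2 μCi radiotracer in serum-free medium, pH 7.2, over a time course or for 1 h, n = 4 per cell line per time point. Bound fraction was γ-counted as cell pellet vs supernatant. Acid wash (0.2 mol/L sodium acetate, 0.5 mol/L NaCl, pH 2.5, 4°C) then released surface activity; internalized fraction was pellet vs released activity.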

For a further series, the system named is BxPC-3 cell line. Description: Radiotracer cell binding and internalization, BxPC-3 cells. Format: cell-based, human. As to conditions: BxPC-3, 1 hour, acidic wash buffer pH 2.5, 4°C. The method, boiled down: as §1
The subject of a further series is BxPC-3 xenograft. Description: Biodistribution in the BxPC-3 xenograft model. Format: in vivo, mice. The method, boiled down: (§2)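 Male athymic nude mice (nu/nu) received 1.5 × 10^6 BxPC-3 cells s.c. in the left shoulder region, in 1:1 serum-free DMEM/MatriGel. Studies began at a tumor diameter of ∼0.5 cm. Radiotracers (∼15 to 30 μCi) were given in saline/PBS, n = 3 per time point. Tumor and tissue radioactivity was expressed as decay-corrected %ID/g, mean ± SD. Significance was tested by two-tailed Student's t-test.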

Series [1] is described as follows: Biodistribution in the BxPC-3 xenograft model. Conditions: male, athymic nude (nu/nu), mouse, BxPC-3 tumor, iv, total radioactivity. Format: in vivo, mice. The method, boiled down:
as §2

Series [2] concerns DX3puroβ6 (αvβ6-positive) and DX3puro (αvβ6-negative) xenografts. As to conditions: previously seen, cited from earlier work.
For series [3] the test system is unchanged. Description: Biodistribution in the DX3puro/DX3puroβ6 xenograft model. Format: in vivo, mice. An outline of the steps: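 Each male athymic nude mouse (nu/nu) carried both xenografts: 3 × 10^6 DX3puroβ6 (αvβ6-transduced) and 3 × 10^6 DX3puro (control) melanoma cells in serum-free DMEM, injected s.c. on opposite shoulder flanks. Studies began at a tumor diameter of ∼0.5 cm. Radiotracers (∼15 to 30 μCi) were given in saline/PBS, n = 3 per time point. Uptake was expressed as decay-corrected %ID/g, mean ± SD.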

Where two headings read alike, the source gives them in different places.

On to `O=C[C@H]([18F])[C@@H](O)[C@H](O)[C@H](O)CO` [[^18F]FDG, 2-[^18F]fluoro-2-deoxy-D-glucose, reference compound], for which, in the series with BxPC-3 tumor (1 h p.i.), the “SUVmax in BxPC-3 tumor” value was determined as 0.62 ± 0.13. The “detection of BxPC-3 tumors by PET” value with BxPC-3 tumor (BxPC-3 xenograft bearing mice) is on record as “failed in all animals to detect the BxPC-3 tumors”.

One may read the tissue uptake as the share of the injected amount in each gram of the tissue. `CC(C)C[C@H](NC(=O)[C@H](CC(=O)O)NC(=O)CNC(=O)[C@H](CCCNC(=N)N)NC(=O)[C@H](CC(C)C)NC(=O)[C@H](CC(N)=O)NC(=O)[C@@H]1CCCN1C(=O)[C@@H](NC(=O)[C@H](C)NC(=O)[C@H](CC(N)=O)NC(=O)c1ccc(F)cc1)C(C)C)C(=O)N[C@@H](CCC(N)=O)C(=O)N[C@H](C(=O)N[C@@H](CC(C)C)C(=O)N[C@@H](C)C(=O)N[C@@H](CCC(N)=O)C(=O)N[C@@H](CCCCN)C(=O)N[C@H](C(=O)N[C@@H](C)C(=O)N[C@@H](CCCNC(=N)N)C(=O)N[C@H](C(N)=O)[C@@H](C)O)C(C)C)C(C)C` [[^18F]FBA-A20FMDV2, 4-[^18F]fluorobenzoyl A20FMDV2]: the “fraction of bound radioactivity internalized” value with DX3puroβ6 cell line and with BxPC-3 cell line was “less than half” in each case. Besides, the BxPC-3/blood ratio with BxPC-3 xenograft (1 h) was 3.3 :1; with BxPC-3 xenograft (4 h), 7.0 :1. The results for the BxPC-3/muscle ratio in the series with BxPC-3 xenograft (1 h) and in the series on BxPC-3 xenograft (4 h) were 1.3 :1 and 2.5 :1, respectively. Besides, the BxPC-3/pancreas ratio in the series with BxPC-3 xenograft (4 h) was 9.5 :1. The tissue uptake at 1 h in series [1] was 0.69 ± 0.19 %ID/g. For the same molecule, the tissue uptake at 4 h in series [1] worked out at 0.12 ± 0.03 %ID/g. In addition, the “uptake in αvβ6-positive DX3puroβ6 tumor” value in series [2] (1 h p.i.) is given as 0.66 ± 0.09 % ID/g; in series [2] (4 h p.i.), 0.06 ± 0.00 % ID/g. Besides, the results for the “SUVmax in BxPC-3 tumor” value with BxPC-3 tumor (15min), in the series on BxPC-3 tumor (1 h p.i.) and in the series on BxPC-3 tumor (4 h) were 0.50 ± 0.22, 0.22 ± 0.11 and under 0.05, respectively.

As for `CC(C)C[C@H](NC(=O)[C@H](CC(=O)O)NC(=O)CNC(=O)[C@H](CCCNC(=N)N)NC(=O)[C@H](CC(C)C)NC(=O)[C@H](CC(N)=O)NC(=O)[C@@H]1CCCN1C(=O)[C@@H](NC(=O)[C@H](C)NC(=O)[C@H](CC(N)=O)NC(=O)CCOCCOCCOCCOCCOCCOCCOCCOCCOCCOCCOCCOCCOCCOCCOCCOCCOCCOCCOCCOCCOCCOCCOCCOCCOCCOCCOCCOCCNC(=O)CCOCCOCCOCCOCCOCCOCCOCCOCCOCCOCCOCCOCCOCCOCCOCCOCCOCCOCCOCCOCCOCCOCCOCCOCCOCCOCCOCCOCCNC(=O)c1ccc(F)cc1)C(C)C)C(=O)N[C@@H](CCC(N)=O)C(=O)N[C@H](C(=O)N[C@@H](CC(C)C)C(=O)N[C@@H](C)C(=O)N[C@@H](CCC(N)=O)C(=O)N[C@@H](CCCCN)C(=O)N[C@H](C(=O)N[C@@H](C)C(=O)N[C@@H](CCCNC(=N)N)C(=O)N[C@H](C(N)=O)[C@@H](C)O)C(C)C)C(C)C` [[^18F]FBA-(PEG28)2-A20FMDV2], in series [3], the “maximal αvβ6-positive/-negative xenograft uptake ratio” value is 9.2 :1. Further, in the series on BxPC-3 xenograft (1 h), the BxPC-3/blood ratio is recorded as 9.0 :1, the BxPC-3/muscle ratio is listed as 4.1 :1 and the BxPC-3/pancreas ratio is given as 5.6 :1. In the series on BxPC-3 xenograft (4 h), the BxPC-3/blood ratio is given as 150 :1, the BxPC-3/muscle ratio is given as 4.4 :1 and the BxPC-3/pancreas ratio is given as 4.4 :1. Besides, in series [1], the tissue uptake at 1 h came to 1.57 ± 0.25 %ID/g and the tissue uptake at 4 h came to 2.08 ± 0.37 %ID/g. In the series on BxPC-3 tumor (15min), the “SUVmax in BxPC-3 tumor” value is listed as 0.99 ± 0.18. Moreover, the “SUVmax in BxPC-3 tumor” value with BxPC-3 tumor (1 h p.i.) was 0.79 ± 0.24. Further, the “SUVmax in BxPC-3 tumor” value in the series with BxPC-3 tumor (4 h) turned out to be 0.59 ± 0.20.

The values are drawn from PMC2711989 (Cancer research, 2009).
